Test results reported in ChEMBL document CHEMBL3112403, “Design, synthesis and evaluation of second generation MurF inhibitors based on a cyanothiophene scaffold” (Eur J Med Chem, 2014).

Legend:
Escherichia coli [1] = assay: Antibacterial activity against Escherichia coli AB734 assessed as growth inhibition by broth microdilution method; format: functional
Outline: (§1)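 MICs by broth microdilution in Mueller-Hinton broth following CLSI guidelines.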

Staphylococcus aureus = assay: Antibacterial activity against Staphylococcus aureus SH1000 assessed as growth inhibition by broth microdilution method; format: functional; outline: as §1
Escherichia coli [2] = assay: Antibacterial activity against Escherichia coli 1411 assessed as growth inhibition by broth microdilution method; format: functional; outline: as §1
Escherichia coli [3] = assay: Antibacterial activity against Escherichia coli SM1411 harboring acrAB deletion mutant assessed as growth inhibition by broth microdilution method; format: functional
Outline: (§2)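 MIC by broth microdilution in Mueller-Hinton broth following CLSI guidelines. ES100 is the tolC derivative of AB734, and SM1411 is the acrAB derivative of 1411; both are efflux-deficient E. coli strains. Growth inhibition was read as the minimum inhibitory concentration.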

[4] = Inhibition of Escherichia coli MurF ligase using D-Ala-D-Ala as substrate after 15 mins by malachite green assay
Outline: (§3)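 After 15 min at 37 °C, Biomol reagent was added and phosphate read at 650 nm, in duplicate. RA was taken relative to a 5% DMSO control. IC50 was taken as the concentration giving 50% RA, from seven concentrations.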

[5] = biological target: T1, UDP-N-acetylmuramoyl-tripeptide--D-alanyl-D-alanine ligase (Streptococcus pneumoniae, UniProt Q9ZHC3); assay: Inhibition of Streptococcus pneumoniae MurF ligase using D-Ala-D-Ala as substrate after 15 mins by malachite green assay
T1 sequence (Q9ZHC3 whole entry): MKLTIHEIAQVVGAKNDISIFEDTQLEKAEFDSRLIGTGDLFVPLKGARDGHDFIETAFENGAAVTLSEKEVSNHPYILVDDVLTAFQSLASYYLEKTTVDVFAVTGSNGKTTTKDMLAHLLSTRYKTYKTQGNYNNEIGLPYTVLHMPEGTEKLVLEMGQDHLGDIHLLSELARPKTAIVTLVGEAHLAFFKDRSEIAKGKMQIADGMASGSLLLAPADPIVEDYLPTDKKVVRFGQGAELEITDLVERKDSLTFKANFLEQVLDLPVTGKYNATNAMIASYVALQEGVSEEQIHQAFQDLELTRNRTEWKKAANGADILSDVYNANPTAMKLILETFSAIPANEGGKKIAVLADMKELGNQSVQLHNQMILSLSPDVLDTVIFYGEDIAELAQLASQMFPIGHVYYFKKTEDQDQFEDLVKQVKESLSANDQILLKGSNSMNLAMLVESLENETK
Outline: (§4)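 Purified S. pneumoniae MurF in 50 mM Hepes pH 8.0 with 50 mM MgCl2, 0.005% Triton X-114, 100 µM D-Ala-D-Ala, 50 µM UMtri-L-Lys and 250 µM ATP, with 5% DMSO final. After 15 min at 37 °C, Biomol reagent was added and absorbance read at 650 nm, in duplicate. RA was taken against a 5% DMSO control. IC50 was the 50% RA point from seven concentrations.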

Escherichia coli [6] = assay: Antibacterial activity against Escherichia coli AB734 assessed as growth inhibition by broth microdilution method in presence of polymyxin B nonapeptide; format: functional
Outline: (§5)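 Broth microdilution MIC in Mueller-Hinton broth per CLSI, run with 4 µg/mL polymyxin B nonapeptide to permeabilize the outer membrane.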

Escherichia coli [7] = assay: Antibacterial activity against Escherichia coli ES100 harboring tolC deletion mutant assessed as growth inhibition by broth microdilution method; format: functional; outline: as §2
Escherichia coli [8] = assay: Antibacterial activity against Escherichia coli 1411 assessed as growth inhibition by broth microdilution method in presence of polymyxin B nonapeptide; format: functional; outline: as §5
[9] = biological target: T2, UDP-N-acetylmuramoyl-tripeptide--D-alanyl-D-alanine ligase (Streptococcus pneumoniae) (UniProt Q9ZHC3); assay: Inhibition of Streptococcus pneumoniae MurF ligase using D-Ala-D-Ala as substrate assessed as residual activity at 250 uM after 15 mins by malachite green assay; outline: as §4
T2 sequence (whole entry): T1 sequence (Q9ZHC3 whole entry)

Escherichia coli [10] = assay: Inhibition of […] MurF ligase using D-Ala-D-Ala as substrate assessed as residual activity at 250 uM after 15 mins by malachite green assay; outline: as §3

SMILES | MIC (Escherichia coli [1]) [µg/mL] | MIC (Staphylococcus aureus) [µg/mL] | MIC (Escherichia coli [2]) [µg/mL] | MIC (Escherichia coli [3]) [µg/mL] | IC50 [4] [µM] | IC50 [5] [µM] | MIC (Escherichia coli [6]) [µg/mL] | MIC (Escherichia coli [7]) [µg/mL] | MIC (Escherichia coli [8]) [µg/mL] | Activity [9] [%] | Activity (Escherichia coli [10]) [%]
Cl.N#Cc1c(NC(=O)c2cc(OCCCNC(=N)N)ccc2Cl)sc2c1CCCC2 | 32 | > 256 | 32 | 16 | 102 | 78 | 32 | 8 | 32 |  | 
Cl.N#Cc1c(NC(=O)c2cc(OCCN)ccc2Cl)sc2c1CCCC2 | 128 | 128 | 128 | 32 | 208 | 170 | 32 | 32 | 32 |  | 
N#Cc1c(NC(=O)c2cc(OCC(N)=O)ccc2Cl)sc2c1CCCC2 |  |  |  |  |  |  |  |  |  | 87 | 74
Cl.N#Cc1c(NC(=O)c2cc(S(=O)(=O)NCCN)c(Cl)cc2Cl)sc2c1CCCC2 | > 256 | > 256 | > 256 | 128 | 418 | 219 | 128 | 64 | 128 |  | 
N#Cc1c(NC(=O)c2cc(OCCCN)ccc2Cl)sc2c1CCCC2 | 64 | 128 | 64 | 32 | 272 | 128 | 32 | 32 | 32 |  | 
COc1ccc(CN2CCc3c(sc(NC(=O)c4cc(OCCNC(=N)N)ccc4Cl)c3C#N)C2)cc1.Cl | 32 | 32 | 32 | 32 | 78 | 61 | 32 | 8 | 32 |  | 
N#Cc1ccc(CN2CCc3c(sc(NC(=O)c4cc(OCCNC(=O)C(F)(F)F)ccc4Cl)c3C#N)C2)cc1 | > 256 | > 256 | > 256 | > 256 |  |  | > 256 | > 256 | > 256 | 55 | 45
N#Cc1ccc(CN2CCc3c(sc(NC(=O)c4cc(OCCN)ccc4Cl)c3C#N)C2)cc1 | < 256 | 128 | < 256 | 64 | 76 | 107 | 64 | 32 | 64 |  | 
Cl.N#Cc1c(NC(=O)c2cc(OCCNC(=N)N)ccc2Cl)sc2c1CCCC2 | 16 | 64 | 16 | 8 | 56 | 75 | 8 | 8 | 8 |  | 
N#Cc1c(NC(=O)c2cc(OCCN)ccc2Cl)sc2c1CCN(Cc1ccc(C(=O)O)cc1)C2 | > 256 | > 256 | > 256 | > 256 | 336 | 663 | > 256 | > 256 | > 256 |  | 
Cl.N#Cc1c(NC(=O)c2cc(OCCNC(=N)N)ccc2Cl)sc2c1CCN(Cc1ccc(O)cc1)C2 | 64 | 4 | 64 | 16 | 25 | 20 | 16 | 4 | 16 |  | 
N#Cc1c(NC(=O)c2cccc(OCn3cc(Cl)cn3)c2)sc2c1CCC2 |  |  |  |  | 56 | 126 |  |  |  |  | 
N#Cc1c(NC(=O)c2cc(OCCN)ccc2Cl)sc2c1CCC(c1ccc(O)cc1)C2 (stereo not given) | > 256 | > 256 | > 256 | 32 | 81 | 58 | 16 | 8 | 16 |  | 
N#Cc1c(NC(=O)c2cccc(OCCCN)c2)sc2c1CCCC2 |  |  |  |  |  |  |  |  |  | 53 | 75
